High-throughput results (PubChem)
Arbovirus inh – antivirals against arbovirus infection; arbovirus infection cell-based antiviral screen; inhibition, % at 10 µM; 0.37% of 200,000 active; AID 1251; in the data active means inhibition above about 30%
Efa HMGR inh – E. faecalis class II HMG-CoA reductase inhibition. purified E. faecalis HMGR, NADPH absorbance 340 nm kinetic. AID 1066. 0.41% of 190,000 active. inhibition, % at 10 µM;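 active means inhibition above a set limit, the median over all tested compounds plus 3 SD, cut at about 9.5% in these data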;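 further: enzyme runs in reverse so mevalonate oxidation gives rising NADPH absorbance; 0% = complete reaction with DMSO and 100% = background rate lacking mevalonate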
Rad51 HR inh – Rad51 (human) homologous recombination inhibition. 0.085% of 200,000 active. AID 1385. hRad51 DNA strand exchange, fluorescence dequenching. Q06609. inhibition, % at 10 µM;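 active means inhibition above 40% at the single screening dose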;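 further: 0% = DMSO control wells and 100% = blanks with heterologous ssDNA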
Target sequence (Q06609 whole entry, looked up): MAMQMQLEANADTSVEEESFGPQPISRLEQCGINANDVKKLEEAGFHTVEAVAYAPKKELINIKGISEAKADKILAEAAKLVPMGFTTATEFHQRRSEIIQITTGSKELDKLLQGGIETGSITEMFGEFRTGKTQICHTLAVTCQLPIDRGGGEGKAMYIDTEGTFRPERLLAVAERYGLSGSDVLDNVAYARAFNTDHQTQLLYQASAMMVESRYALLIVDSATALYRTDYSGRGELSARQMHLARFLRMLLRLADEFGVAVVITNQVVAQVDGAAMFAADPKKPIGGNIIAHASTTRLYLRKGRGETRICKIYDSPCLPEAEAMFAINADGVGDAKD
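System: human Rad51 nucleoprotein filaments preassembled on unlabelled ssDNA. Reagent: labelled 47-mer dsDNA for strand exchange. Schedule: 30-min compound preincubation and 15-min exchange, both room temperature. Measured by: FRET fluorescence dequenching, excitation 485 nm, emission 520 nm. Read-out: Fluorescence-based percent inhibition, control- and blank-normalised. Benchmarks: plate controls and plate blanks.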
Yeast lifespan up – yeast lifespan extension; inhibition of the nicotinamide effect, % at 10 µM; S. cerevisiae growth with nicotinamide, OD615; deaD strain in restrictive glucose medium; 0.68% of 130,000 active;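 active means inhibition above a set limit, placed 3 SD over the median of all compounds, cut at about 26% in these data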;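 further: 0% = nicotinamide-treated wells and 100% = cells grown without nicotinamide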
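System: DeaD-strain S. cerevisiae / Buffer or medium: CSMM-D, restrictive glucose (dextrose) synthetic minimal medium / Probe or stimulus: nicotinamide, 1.5 mM, co-present with compound / Compound: one concentration, 10 µM, DMSO 0.25% / Incubation: 48 h compound exposure at 30 °C, humidified / Technique: optical density (absorbance) at 615 nm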
Yeast growth inh – yeast BB579 growth reduction in restrictive medium | inhibition, % at 10 µM | 0.51% of 140,000 active | S. cerevisiae BB579 growth, OD615, 48 h | AID 804;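 active means inhibition above a set limit, 3 SD over the mean compound inhibition, cut at about 44% in these data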
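controls = amphotericin B 10 µg/mL, positive | assay system = DeaD yeast strain BB579 | schedule = 48 h compound exposure at 30 °C after 4 h preincubation | detection = OD615 turbidity measurement | medium = restrictive CSMM-D medium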
Measles CPE – protection of cells from measles virus. 1.5% of 140,000 active. Measles virus-infected cells, CPE protection, absorbance. protection (pct of control), % at 4 µM; in the data active means protection mostly above about 24%, no sharp cut-off; inactive means mostly below about 26%
* marks the source's active call; other numbers are inactive results; nt = not tested or not shown. The list is not random: actives were taken first. Their share in the collection is about 2.4%.

SMILES | Arbovirus inh | Efa HMGR inh | Rad51 HR inh | Yeast lifespan up | Yeast growth inh | Measles CPE
O=C(Nc1ccccc1)NC1CCCCC1 | 3.1 | -0.5 | 2.0 | 42.0* | -5.5 | 3.4
O=C(O)C1=C[C@H](c2ccc(F)cc2)C[C@H](OCc2ccc(CO)cc2)O1 | nt | nt | 0.8 | nt | nt | nt
CCOC(=O)/C(=N\Nc1cccc(C(F)(F)F)c1)N(CCOC)CCOC | -23.4 | -4.9 | 1.4 | -11.4 | 54.4* | 10.6
COc1ccnc(N=CNOCc2ccc(Cl)cc2)c1C#N | nt | nt | 6.1 | nt | nt | nt
Cc1cc(C(=O)Nc2nnc(-c3ccccc3)s2)no1 | -1.3 | -1.9 | -2.5 | 27.5* | -39.3 | 5.1
O=C1c2ccccc2C(=O)C1c1ccc2ccccc2n1 | -1.0 | 14.8* | 1.6 | -8.2 | 53.8* | 0.9
CCOC(=O)/C(=C\c1ccccc1)C(=O)c1cc(C(C)=O)c(Nc2ccccc2)s1 | -32.2 | -6.5 | 7.1 | -3.1 | -22.5 | 0.9
COc1ccc(NC(=O)CSc2nccn2C)cc1S(N)(=O)=O | 12.8 | 10.4* | 12.7 | nt | nt | nt
O=C(COC(=O)c1cc(S(=O)(=O)N2CCCCC2)ccc1N1CCOCC1)NC1CCS(=O)(=O)C1 (configuration not stated) | 6.7 | 13.7* | 2.2 | nt | nt | nt
CCOc1ccc(-n2cc(-c3ccccc3)c3c(SC(C)C(=O)OC)ncnc32)cc1 (configuration not stated) | 7.9 | -1.0 | -5.1 | 6.1 | -37.1 | 19.2*
Cc1cc(N2CCN(c3nc(-c4ccc([N+](=O)[O-])cc4)cs3)CC2)c2ccccc2n1 | 4.2 | 14.1* | 5.3 | nt | nt | nt
O=C1CCC(=O)N1c1ccc(CSc2nnnn2C2CCCCC2)cc1 | 0.5 | -3.6 | 9.4 | -5.5 | -10.0 | 19.4*
C[C@H](NC(=O)c1ccccc1Cl)C(=O)NCc1cccs1 | 10.7 | 1.5 | -0.8 | nt | nt | nt
CCc1ccc(C(=O)CN2C(=O)NC(C)(CCc3ccccc3)C2=O)cc1 (configuration not stated) | 5.3 | 2.0 | 8.6 | 46.2* | -27.7 | nt
CC(=O)NCCc1nc2ccccc2n1CCOc1ccccc1 | nt | nt | 7.0 | nt | nt | nt
Cc1ccc(S(=O)(=O)Nc2ccc(SC(F)F)cc2)c(C)c1 | -21.3 | -1.8 | -10.9 | -3.4 | 61.1* | 13.7
Cc1ccnc(SCc2cc(=O)c(OC(=O)c3cccs3)co2)n1 | 2.6 | -6.6 | 8.8 | nt | nt | nt
COc1ccc(-c2nnc(SCC(=O)c3ccc(C)o3)o2)cc1 | -2.3 | -6.3 | -0.9 | nt | -19.2 | 12.1
CC(c1ccco1)N(C(=O)CSc1ccc(Br)cc1)c1ccccn1 (configuration not stated) | 2.3 | 1.4 | -0.2 | 16.6 | -16.2 | 5.2
Cc1cc2cc(CNC(=S)NCc3ccccc3)ccc2n1C | 16.5 | 1.3 | -11.5 | nt | nt | nt
COc1ccccc1C1(CC(=O)O)CCOC(C)(C)C1 (configuration not stated) | 4.7 | -6.5 | 0.5 | -4.7 | -34.4 | 32.9*
CC1CCc2cc(F)ccc2N1C(=O)CSc1nnc2c(n1)[nH]c1ccccc12 (configuration not stated) | -20.4 | -4.7 | -1.6 | -2.6 | -34.1 | 14.2
CCOc1ccc(NCc2nc3ccccc3n2CCOc2ccccc2)cc1 | -4.3 | 0.9 | 30.1 | 41.8* | 48.3* | 29.1
Oc1ccccc1C=Nc1ccccc1-c1nc2ccccc2[nH]1 | 7.0 | -8.6 | 2.5 | -5.2 | -38.0 | 57.7*
CCSC(=O)N(CC)CC(=O)Nc1c(CC)cccc1CC | 4.6 | -4.4 | -2.1 | -9.7 | -21.8 | 32.4*
SMILES | Arbovirus inh | Efa HMGR inh | Rad51 HR inh | Yeast lifespan up | Yeast growth inh | Measles CPE
Cc1c(NS(=O)(=O)c2cc(NC(=O)CCN3CCCC(C)C3)ccc2Cl)c(=O)n(-c2ccccc2)n1C (configuration not stated) | 18.9 | -5.7 | -5.5 | nt | nt | nt
CS(=O)(=O)c1nc(-c2cccs2)cc(C(F)(F)F)n1 | -25.8 | -3.1 | -0.7 | 52.5* | -26.4 | 11.2
CCCCOc1ccc(C2(C(=O)O)CCCC2)cc1 | 1.7 | -0.7 | -0.4 | 8.5 | -11.5 | 15.7
COc1ccc(N2CCN(C(C)C(=O)Nc3nnc(C)s3)CC2)cc1 (configuration not stated) | -5.9 | 0.1 | 2.7 | nt | nt | nt
COc1ccccc1NC(=S)NCc1ccc2c(c1)cc(C)n2C | -0.3 | 2.2 | 16.6 | nt | nt | nt
Cc1nnc(SCC(=O)Nc2nc(-c3ccc(F)cc3)cs2)[nH]c1=O | 17.2 | -6.1 | 2.8 | nt | nt | nt
Cc1ccc2[nH]c3c(c2c1)CCc1cn[nH]c1-3 | -31.2 | -9.5 | nt | -18.6 | 91.9* | 24.4
COC(=O)c1ccc(NC(=O)Nc2ccccc2F)cc1 | 2.8 | 16.9* | -11.8 | nt | nt | nt
Cc1nc2c(Br)c(C)nn2c2c1CCC2 | 16.6 | -2.7 | -2.0 | nt | nt | nt
S=C(Nc1ccc2nsnc2c1)NC1CCCCC1 | 18.4 | -1.2 | -27.4 | -5.5 | -10.5 | 30.2*
C=CCNC(=O)c1cc(-c2ccc(Br)cc2)on1 | 0.6 | -5.8 | nt | -7.3 | -19.0 | 63.1*
CCC(=O)N(Cc1ccco1)c1nc(-c2ccc(OC)cc2)cs1 | -12.8 | 11.6* | 3.1 | nt | -48.2 | 8.1
O=C(O)CSc1nnnn1C1CCCCC1 | -0.9 | 0.4 | 5.7 | nt | nt | nt
O=C(/C=C/c1ccc(O)c(O)c1)O[C@H](Cc1ccc(O)c(O)c1)C(=O)O | nt | nt | 4.6 | nt | nt | nt
Cc1nn(-c2ccc(F)cc2)c(Cl)c1/C=C(\CCC(=O)O)c1nc2ccccc2s1 | -5.9 | -4.9 | -0.1 | 5.8 | -16.5 | 31.8*
O=C(COC(=O)C1CC(=O)N(Cc2ccccc2)C1)Nc1ccc2c(c1)OCO2 (configuration not stated) | 6.2 | 1.7 | 1.9 | -4.6 | -70.5 | 10.1
N#CCSc1nc2ccccc2c2nc3ccccc3n12 | -3.3 | -0.1 | 0.0 | -4.7 | 61.0* | 0.0
O=C(NC1CC1)C1=C[C@@H](c2coc3ccccc3c2=O)C[C@@H](OCCCCO)O1 | nt | nt | -8.0 | nt | nt | nt
CCOC(=O)c1ccc(NC(=O)CC2S/C(=N/N=C/c3c[nH]c4ccccc34)NC2=O)cc1 (configuration not stated) | 31.1* | -1.3 | -3.2 | -1.7 | -23.0 | 27.6*
O=C(O)CN1C(=O)Nc2ccc(Br)cc2C1c1ccccc1 (configuration not stated) | 5.4 | -0.2 | -5.0 | -7.0 | 13.7 | 39.3*
O=C(Cc1nn[nH]n1)c1ccccc1O | 0.1 | -0.4 | -3.8 | 3.8 | -3.6 | 16.4
O=C(O)/C(=C\c1ccc(-c2ccc(F)cc2)o1)c1ccccc1 | 44.1* | -3.3 | -11.9 | nt | nt | nt
Cn1c(C(=O)N2COCC2(C)C)cc2c(=O)n3ccccc3nc21 | 5.8 | -1.7 | nt | -15.1 | -55.4 | 21.8*
CCCCCCN1N=C(C)C(C(=O)c2ccc(Cl)cc2)C1=O (configuration not stated) | -11.8 | -5.0 | -3.8 | -5.1 | 87.5* | 10.4
Cn1cc(CN2CCN(Cc3ccccc3)CC2)c(-c2cccc(Cl)c2)n1 | -6.4 | -3.9 | nt | nt | nt | nt
Cc1nc(SCC(=O)NC(=O)NCCC(C)C)c2c(-c3cccs3)csc2n1 | -5.2 | -3.2 | 0.9 | 6.2 | -9.8 | 6.6
COc1ccccc1N1CCN(C(=O)NC23CC4CC(CC(C4)C2)C3)CC1 | -7.9 | -1.2 | 4.2 | nt | nt | nt
